# Results from different studies.
# Lines come from different studies, so protocols differ.
# Target: Mu-type opioid receptor (OPRM1, Homo sapiens, UniProt P35372)
# Read-out: ligand displacement
SMILES,method,tested at,inhibition [%]
CCN(CC)c1ccc(C2Nc3ccc(C(=O)c4ccccc4)cc3NC3=C2C(=O)CC(C)(C)C3)cc1 (centres unmarked),radioligand,10 µM,9
COc1ccc(-n2nc(OCCCN3CCCCC3)ccc2=O)cc1,,1 µM,45.8
O=C(c1ccc(Cl)cc1)N(Cc1ccccc1)C1CCCCC1,,10 µM,10.9
CN1CCN(CCCOc2ccc(=O)n(-c3ccc(Cl)c(Cl)c3)n2)CC1,,1 µM,17.2
O=C1N=C(N2CCCCN2)S/C1=C\c1ccc(F)cc1O,radioligand,10 µM,< 10
N#Cc1cc(Cn2c(N3CCCC3)nc3ccccc32)ccc1F,,10 µM,-6.78
Ic1cccc2cnccc12,radioligand,10 µM,-4
CCCNc1nc2ccccc2n1Cc1ccc(Cl)cc1,,10 µM,12.4
COc1cc(NC(C)=O)c(Cl)cc1C(=O)Nc1nccs1,,10 µM,-5.3
CCN(Cc1ccccc1C(F)(F)F)C(=O)C1CCN(S(=O)(=O)c2ccc3[nH]ncc3c2)CC1,radioligand,10 µM,5
O=C(Nc1ccc(S(=O)(=O)N2CCC(Cl)CC2)cc1)c1ccc([N+](=O)[O-])o1,radioligand,10 µM,1
